In PubChem BioAssay one finds GFP response relative to DMSO data, which are given here for 40 compounds.

Structures are written as SMILES. Active and inactive are the calls of the source.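 The calls were made as follows: active = GFP response above 150% of the DMSO control; inconclusive = fewer than 70 events counted in any yeast strain; inactive = the rest.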

A short description of the first experiment: yeast TOR pathway reporter LAP4-GFP change – cell-based, cherry picks, flow cytometry, mother/daughter gates, confirmation (AID 2271).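 Also: ratio of sample to DMSO plate mean so 100% equals DMSO level.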 The conditions noted are these: S. cerevisiae LAP4-GFP strain, 3 h, at 10 µM, stronger effect = higher value, 100 means same as DMSO control. The method in brief:
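Material: Alexa Fluor 633-labelled Saccharomyces cerevisiae GFP-fusion strain, single-plex | Amount: Yeast cells seeded at OD600 of 0.2 | Buffer or medium: SC growth medium | Schedule: 3 h exposure, 30 °C | Measured by: HT flow cytometry, GFP fluorescence channel | Evaluation: % GFP response vs DMSO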
As for `Cc1c(O)nc(SC2CC(=O)N(c3ccccc3)C2=O)[nH]c1=O` (stereo not given), the GFP response relative to DMSO is 109% (inactive).

With `COC(=O)c1ccc(/C=N\NC(=O)c2ccc(C)cc2Cl)cc1`, the GFP response relative to DMSO was 95.4% (inactive).

Turning to `Cc1cccc(CS(=O)(=O)c2ncc(Cl)c(C(=O)NCc3ccccc3)n2)c1`, the GFP response relative to DMSO was 108% (inactive).

Regarding `Cc1ccc(S(=O)(=O)N2CCCC2C(=O)OCc2ccco2)cc1` (stereo not given), the GFP response relative to DMSO is 89% (inactive).

Regarding `Clc1ccc(N=c2ssnc2Cl)cc1`, the GFP response relative to DMSO is 154% (active).

For `O=C1c2ccccc2C(=O)C2OC12` (stereo not given), the GFP response relative to DMSO was 218% (active).

For `CCCc1[nH]nc2c1C(c1ccc(OC)cc1OC)C(C#N)=C(N)O2` (stereo not given), the GFP response relative to DMSO is 92.8% (inactive).

Regarding `O=[N+]([O-])c1ncccc1OCc1ccc(-c2ccccc2)cc1`, the GFP response relative to DMSO was 135% (inactive).

As for `C/C(=N/NS(=O)(=O)c1ccccc1)c1ccc(NC(=O)C(F)(F)F)cc1`, the GFP response relative to DMSO was 94.2% (inactive).

Turning to `O=C1c2ccsc2SCCN1Cc1ccccc1`, the GFP response relative to DMSO was 112% (inactive).

For the compound `CCc1ccc(-c2csc(NC(=O)COC(=O)CCc3nc4ccccc4s3)n2)cc1`, the GFP response relative to DMSO is 98.2% (inactive).

Regarding `COc1ccc(-c2nn(-c3ccccc3)cc2C(=O)NC(=S)NNC(=O)c2ccncc2)cc1`, the GFP response relative to DMSO was 105% (inactive).

For `CCOC(=O)Cc1csc(NC(=O)CSc2nnc(-c3ccc(C)cc3)o2)n1`, the GFP response relative to DMSO was 103% (inactive).

Consider `CCOC(=O)C1=C(Cc2ccc(Cl)cc2)C(=O)c2ccccc2C1=O`, for which the GFP response relative to DMSO was 112% (inactive).

In the case of `COC(=O)c1ccc(N2C(=O)CC(SCCN)C2=O)cc1` (stereo not given), the GFP response relative to DMSO was 98.9% (inactive).

On to `O=S1(=O)Nc2c(ccc3cccnc23)-c2ccccc21`, for which the GFP response relative to DMSO is 124% (inactive).

Turning to `Cc1cccc2c1NC(=O)/C2=C\C(=O)c1cccs1`, the GFP response relative to DMSO was 164% (active).

In the case of `Nc1cccnc1S(=O)(=O)c1cccc(C(F)(F)F)c1`, the GFP response relative to DMSO is 96.7% (inactive).

Regarding `CC(Oc1ccc(Br)cc1)C(=O)Nc1nc(-c2ccccn2)cs1` (stereo not given), the GFP response relative to DMSO is 241% (active).

In the case of `O=C1Nc2ccccc2C(=O)C1(Cl)Cc1ccccc1` (stereo not given), the GFP response relative to DMSO was 132% (inactive).

Turning to `Cc1ccc(C(c2cc(Cl)c3cccnc3c2O)N2CCN(C)CC2)cc1` (stereo not given), the GFP response relative to DMSO was 184% (active).

Regarding `Cc1ccc(C)c(NC(=O)c2ccccc2O)c1`, the GFP response relative to DMSO is 108% (inactive).

Regarding `CN(C)CCCNc1cc(C(C)(C)C)nc2c(-c3ccc(Cl)cc3)cnn12`, the GFP response relative to DMSO was 116% (inactive).

Consider `O=C(O)c1ccc(N/N=C/c2c(F)cccc2Cl)cc1`, for which the GFP response relative to DMSO is 124% (inactive).

`O=C(O)c1ccccc1C(=O)N1CCN(c2cccc(Cl)c2)CC1`: the GFP response relative to DMSO is 100% (inactive).

`O=C(COC(=O)CCc1nc2ccccc2s1)Nc1nc(-c2ccccc2)cs1`: the GFP response relative to DMSO is 96.2% (inactive).

On to `O=[N+]([O-])c1cc(O)c2ncccc2c1`, for which the GFP response relative to DMSO was 205% (active).

As for `NC1=NC(=O)C(CC(=O)c2ccc(Cl)cc2)S1` (stereo not given), the GFP response relative to DMSO was 106% (inactive).

Consider `NC(=O)C1CCN(C(=S)NCCc2ccccc2)CC1`, for which the GFP response relative to DMSO is 91.8% (inactive).

In the case of `COc1ccc(-c2cc(C(F)(F)F)nc(S(C)(=O)=O)n2)cc1`, the GFP response relative to DMSO was 136% (inactive).

Consider `Oc1c(C(Nc2cccc(C(F)(F)F)c2)c2ccncc2)ccc2cccnc12` (stereo not given), for which the GFP response relative to DMSO is 135% (inactive).

On to `CC(=O)Nc1cccc(Oc2ccc(-c3noc(C)n3)cc2)c1`, for which the GFP response relative to DMSO was 101% (inactive).

On to `N#C/C(C(=O)Nc1ccc(Cl)cc1)=C(/S)Nc1ccccc1`, for which the GFP response relative to DMSO is 105% (inactive).

For `COc1ccc(NC2=C(Cl)C(=O)N(CCc3ccccc3)C2=O)c(OC)c1`, the GFP response relative to DMSO was 102% (inactive).

`CCN=C(NCC)SC1CC(=O)N(c2cccc(OCC)c2)C1=O` (stereo not given): the GFP response relative to DMSO was 101% (inactive).

On to `Cn1c(=O)[nH]c(=O)c2c1nc(N1CCCCC1)n2CCOc1ccccc1`, for which the GFP response relative to DMSO was 98.7% (inactive).

Turning to `CC(=O)Nc1ccc(NC(=O)c2nc(S(=O)(=O)Cc3ccccc3)ncc2Cl)cc1`, the GFP response relative to DMSO is 106% (inactive).

Consider `COc1cc(CCN2C(=O)c3cccc4cccc(c34)C2=O)c(S(=O)(=O)NCCCO)cc1OC`, for which the GFP response relative to DMSO was 95.3% (inactive).

Consider `CCOc1cc(C)c(S(=O)(=O)N2CCCC2)cc1C`, for which the GFP response relative to DMSO was 137% (inactive).

Take `CC1CCCCN1S(=O)(=O)c1ccc(C(=O)Nc2nnc(-c3ccccc3Cl)o2)cc1` (stereo not given): the GFP response relative to DMSO was 94.1% (inactive).

The experiment is the same for the next values; noted with them: S. cerevisiae LAP4-GFP strain, 3 h, measured here: daughter cell gate response, at 10 µM, stronger effect = higher value, 100 means same as DMSO control.
As to `Cc1c(O)nc(SC2CC(=O)N(c3ccccc3)C2=O)[nH]c1=O` (stereo not given), the GFP response relative to DMSO stood at 101%.

`COC(=O)c1ccc(/C=N\NC(=O)c2ccc(C)cc2Cl)cc1` displayed a GFP response relative to DMSO of 94.4%.

Take `Cc1cccc(CS(=O)(=O)c2ncc(Cl)c(C(=O)NCc3ccccc3)n2)c1`: the GFP response relative to DMSO is 108%.

As for `Cc1ccc(S(=O)(=O)N2CCCC2C(=O)OCc2ccco2)cc1` (stereo not given), the GFP response relative to DMSO came to 92.5%.

The compound `Clc1ccc(N=c2ssnc2Cl)cc1` yielded a GFP response relative to DMSO of 139%.

For `O=C1c2ccccc2C(=O)C2OC12` (stereo not given), the GFP response relative to DMSO turned out to be 179%.

As to `CCCc1[nH]nc2c1C(c1ccc(OC)cc1OC)C(C#N)=C(N)O2` (stereo not given), the GFP response relative to DMSO stood at 91.2%.

In turn, `O=[N+]([O-])c1ncccc1OCc1ccc(-c2ccccc2)cc1` had a GFP response relative to DMSO of 138%.

`C/C(=N/NS(=O)(=O)c1ccccc1)c1ccc(NC(=O)C(F)(F)F)cc1` returned a GFP response relative to DMSO of 95%.

The compound `O=C1c2ccsc2SCCN1Cc1ccccc1` yielded a GFP response relative to DMSO of 109%.

Consider `CCc1ccc(-c2csc(NC(=O)COC(=O)CCc3nc4ccccc4s3)n2)cc1`, for which the GFP response relative to DMSO is 97.5%.

`COc1ccc(-c2nn(-c3ccccc3)cc2C(=O)NC(=S)NNC(=O)c2ccncc2)cc1` came in with a GFP response relative to DMSO of 108%.

The compound `CCOC(=O)Cc1csc(NC(=O)CSc2nnc(-c3ccc(C)cc3)o2)n1` showed a GFP response relative to DMSO of 101%.

Turning to `CCOC(=O)C1=C(Cc2ccc(Cl)cc2)C(=O)c2ccccc2C1=O`, the GFP response relative to DMSO stood at 107%.

In the case of `COC(=O)c1ccc(N2C(=O)CC(SCCN)C2=O)cc1` (stereo not given), the GFP response relative to DMSO stood at 102%.

For `O=S1(=O)Nc2c(ccc3cccnc23)-c2ccccc21`, the GFP response relative to DMSO amounted to 104%.

`Cc1cccc2c1NC(=O)/C2=C\C(=O)c1cccs1` gave a GFP response relative to DMSO of 148%.

In the case of `Nc1cccnc1S(=O)(=O)c1cccc(C(F)(F)F)c1`, the GFP response relative to DMSO is 97.6%.

With `CC(Oc1ccc(Br)cc1)C(=O)Nc1nc(-c2ccccn2)cs1` (stereo not given), the GFP response relative to DMSO came to 184%.

Regarding `O=C1Nc2ccccc2C(=O)C1(Cl)Cc1ccccc1` (stereo not given), the GFP response relative to DMSO turned out to be 124%.

Consider `Cc1ccc(C(c2cc(Cl)c3cccnc3c2O)N2CCN(C)CC2)cc1` (stereo not given), for which the GFP response relative to DMSO stood at 141%.

In turn, `Cc1ccc(C)c(NC(=O)c2ccccc2O)c1` showed a GFP response relative to DMSO of 99%.

Take `CN(C)CCCNc1cc(C(C)(C)C)nc2c(-c3ccc(Cl)cc3)cnn12`: the GFP response relative to DMSO amounted to 107%.

As for `O=C(O)c1ccc(N/N=C/c2c(F)cccc2Cl)cc1`, the GFP response relative to DMSO was 121%.

In turn, `O=C(O)c1ccccc1C(=O)N1CCN(c2cccc(Cl)c2)CC1` came in with a GFP response relative to DMSO of 97.9%.

`O=C(COC(=O)CCc1nc2ccccc2s1)Nc1nc(-c2ccccc2)cs1`: the GFP response relative to DMSO amounted to 98.7%.

Regarding `O=[N+]([O-])c1cc(O)c2ncccc2c1`, the GFP response relative to DMSO is 200%.

For the compound `NC1=NC(=O)C(CC(=O)c2ccc(Cl)cc2)S1` (stereo not given), the GFP response relative to DMSO is 99.3%.

With `NC(=O)C1CCN(C(=S)NCCc2ccccc2)CC1`, the GFP response relative to DMSO turned out to be 91.3%.

On to `COc1ccc(-c2cc(C(F)(F)F)nc(S(C)(=O)=O)n2)cc1`, for which the GFP response relative to DMSO was 134%.

`Oc1c(C(Nc2cccc(C(F)(F)F)c2)c2ccncc2)ccc2cccnc12` (stereo not given) displayed a GFP response relative to DMSO of 120%.

In turn, `CC(=O)Nc1cccc(Oc2ccc(-c3noc(C)n3)cc2)c1` showed a GFP response relative to DMSO of 99.1%.

`N#C/C(C(=O)Nc1ccc(Cl)cc1)=C(/S)Nc1ccccc1` came in with a GFP response relative to DMSO of 104%.

`COc1ccc(NC2=C(Cl)C(=O)N(CCc3ccccc3)C2=O)c(OC)c1` returned a GFP response relative to DMSO of 101%.

Regarding `CCN=C(NCC)SC1CC(=O)N(c2cccc(OCC)c2)C1=O` (stereo not given), the GFP response relative to DMSO turned out to be 99.2%.

In turn, `Cn1c(=O)[nH]c(=O)c2c1nc(N1CCCCC1)n2CCOc1ccccc1` registered a GFP response relative to DMSO of 100%.

As to `CC(=O)Nc1ccc(NC(=O)c2nc(S(=O)(=O)Cc3ccccc3)ncc2Cl)cc1`, the GFP response relative to DMSO is 105%.

In turn, `COc1cc(CCN2C(=O)c3cccc4cccc(c34)C2=O)c(S(=O)(=O)NCCCO)cc1OC` yielded a GFP response relative to DMSO of 96.5%.

For the compound `CCOc1cc(C)c(S(=O)(=O)N2CCCC2)cc1C`, the GFP response relative to DMSO turned out to be 128%.

Compound `CC1CCCCN1S(=O)(=O)c1ccc(C(=O)Nc2nnc(-c3ccccc3Cl)o2)cc1` (stereo not given) displayed a GFP response relative to DMSO of 94.4%.
